# From PubChem BioAssay
# This is a sample that favours compounds with a hit; in the whole collection about 3.5% have one here.
# RGS4 inh: inhibitors of human RGS4; B-score at 10 µM; P49798; HEK293 M3R/RGS4 inducible, Fluo-4 calcium flux; active compounds read high; triggered by carbachol at its EC20; actives 0.45% (n = 310,000);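 active means B-score, a plate-corrected calcium signal, over three deviations above library mean, with baseline fluorescence within five deviations of library mean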;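 further: RGS4 expression induced by doxycycline in cells with stable M3 receptor; B-score is computed from the integrated fluorescence ratio over baseline after carbachol; higher B-score means a larger calcium signal and so more RGS4 inhibition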
# Target sequence (P49798 whole entry, looked up): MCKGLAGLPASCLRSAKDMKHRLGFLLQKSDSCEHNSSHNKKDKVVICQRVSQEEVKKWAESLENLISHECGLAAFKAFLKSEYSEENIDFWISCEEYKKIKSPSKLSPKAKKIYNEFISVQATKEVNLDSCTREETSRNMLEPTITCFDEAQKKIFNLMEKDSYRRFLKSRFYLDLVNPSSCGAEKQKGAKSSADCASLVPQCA
# RGS4 pot: RGS4 potentiation or activation; HEK293 M3R/inducible RGS4, carbachol calcium flux Fluo4; active compounds read low; B-score at 10 µM; actives 0.92% (n = 310,000);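 active means B-score of the integrated calcium signal more than 4 SD below the library mean, with starting fluorescence not abnormally high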;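 further: negative B-score means reduced calcium response which marks RGS4 activation or potentiation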
#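 Material: Inducible-RGS4 HEK293 cells carrying M3 receptor; also added: carbachol at ECmax as muscarinic agonist stimulus; incubation: compound preincubation 20 min at room temperature before agonist; signal: Fluo4-AM (2 µM) calcium-flux fluorescence, kinetic read; measure: integrated calcium ratio converted to B score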
# MrgX1 allo act: human MrgX1 positive allosteric modulation, primary screen; Q96LB2; MrgX1-HEK293, Fluo-4 calcium flux, FDSS; active compounds read high; B-score at 10 µM; actives 0.63% (n = 310,000); AID 588675;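 active means plate-corrected calcium response at least 3 library SD above typical, normal starting fluorescence, not activating the receptor alone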;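 further: compound read alongside a low EC10 to EC30 dose of BAM8-22 agonist; peak minus trough fluorescence over baseline measured at the second addition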
# Target sequence (Q96LB2 whole entry, looked up): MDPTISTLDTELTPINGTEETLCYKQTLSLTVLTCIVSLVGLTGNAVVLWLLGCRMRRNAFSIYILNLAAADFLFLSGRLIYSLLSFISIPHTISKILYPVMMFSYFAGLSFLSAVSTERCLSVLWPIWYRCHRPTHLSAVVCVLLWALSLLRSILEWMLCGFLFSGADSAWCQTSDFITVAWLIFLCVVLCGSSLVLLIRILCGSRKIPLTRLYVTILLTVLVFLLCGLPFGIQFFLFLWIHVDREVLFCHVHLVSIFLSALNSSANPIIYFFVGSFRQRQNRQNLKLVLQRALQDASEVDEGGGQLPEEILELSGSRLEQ
# MrgX1 ag: activates human MrgX1 receptor signaling | MrgX1-HEK293 cells, Fluo-4 calcium fluorescence, agonist mode; active compounds read high | B-score at 10 µM | actives 0.44% (n = 310,000) | AID 588627 | Q96LB2;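 active means calcium response B-score plate-corrected fluorescence ratio at least 3 library SD, with starting fluorescence B-score inside 5 SD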
#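 Material: MrgX1-expressing HEK293 cells; input: 15,000 cells per well; doses: test compound given as first of three sequential additions; schedule: overnight plating before 1 h dye loading; technique: Fluo-4 NW calcium-flux fluorescence, kinetic read; evaluation: baseline-normalised fluorescence change ratio, B-scored; control set: plate-wise positive and negative controls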
# MrgX1 antag: human MrgX1 receptor antagonism, primary screen | AID 588676 | actives 1.3% (n = 310,000) | MRGX1-HEK293 calcium flux, Fluo-4, BAM8-22 antagonism; active compounds read low | B-score at 10 µM;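 active means calcium-response B-score plate-corrected more than 3 library SD below zero, starting fluorescence within 5 deviations, no agonist response on first addition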;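 further: peak minus trough fluorescence over baseline after final BAM8-22 challenge near maximal dose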
# RGS4 inh valid: RGS4 inhibitor validation; shares compounds with RGS4 inh; HEK293 M3R/RGS4, carbachol calcium Fluo-4 fluorescence; carbachol added at its EC20; 0 = buffer wells, 100 = carbachol control; calcium response, % at 10 µM; actives 65% (n = 1,700); AID 492999;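 active means duplicate-averaged calcium response above the buffer-only control mean plus 5 SD of those controls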;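 further: integrated fluorescence ratio F max minus min over baseline F0; higher response in RGS4-induced cells means RGS4 inhibition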
# RGS4 uninduced: non-induced cell nonspecific activity of RGS4 inhibitors; activity (percent), % at 10 µM; actives 20% (n = 1,900); shares compounds with RGS4 inh; HEK293 M3R non-induced, carbachol calcium Fluo-4; submaximal (EC20) carbachol stimulus; buffer wells 0%, carbachol control wells 100%; AID 493000; call rule not given here;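 further: RGS4 induction absent so cells express M3R without RGS4; higher means more calcium signal and flags a non-specific hit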
# M3R basal Ca ctr: second RGS4 inhibitor counter-screen in uninduced cells lacking carbachol | shares compounds with RGS4 inh | HEK293 M3R/RGS4 non-induced, Fluo-4 calcium, no carbachol; normalised: buffer wells 0%, carbachol wells 100% | calcium response (agonist-mode artifact), % at 10 µM | actives 22% (n = 1,900) | AID 493001;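 active means duplicate-averaged calcium rise in uninduced cells above buffer wells' mean plus 5 SD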
# * = called active by the depositor; i = inactive; nt = not tested or not shown.
SMILES,RGS4 inh,RGS4 pot,MrgX1 allo act,MrgX1 ag,MrgX1 antag,RGS4 inh valid,RGS4 uninduced,M3R basal Ca ctr
COc1ccc(Br)cc1C(=O)Nc1ccc(Cc2ccncc2)cc1,i,i,i,i,i,nt,nt,nt
COc1ccc(NC(=O)N2CCNC(=O)C2CC(=O)Nc2ccc(F)cc2)cc1 (stereo unspecified),i,i,i,i,i,i,i,i
CC(C)c1nc(CN(C)C(=O)N[C@H](C(=O)N[C@@H](Cc2ccccc2)C[C@H](O)[C@H](Cc2ccccc2)NC(=O)OCc2cncs2)C(C)C)cs1,i,i,i,i,i,nt,nt,nt
O=C(NCCc1csc(-c2cccnc2)n1)c1ccc(Cl)cc1,i,i,i,i,i,nt,nt,nt
CC(C(=O)Nc1cccc([N+](=O)[O-])c1)N1C(=O)NC2(CCCC2)C1=O (stereo unspecified),i,i,i,i,i,nt,nt,nt
Cc1csc(NC(=O)CCCC(=O)O)c1-c1nc2ccccc2s1,6.2*,i,i,i,i,32%*,48%*,i
CCc1cccc(CC)c1NC(=S)NCCc1c(C)[nH]c2ccc(C)cc12,i,i,i,i,i,nt,i,i
Cc1cc2cc(C(c3nnnn3Cc3ccco3)N3CCc4ccccc43)c(=O)[nH]c2cc1C (stereo unspecified),5.3*,i,i,i,i,13%*,i,i
COc1cccc(N2[C@@H](CC(C)=O)c3ccc(/C=C/C(C)=O)cc3S2(=O)=O)c1,8.2*,i,i,i,i,32%*,54%*,i
CCOc1ccc(/C=c2\sc3nc(-c4ccco4)nn3c2=O)cc1OCC,6*,i,i,i,i,8.5%*,i,133%*
COCc1ccc(CN2CCCC(C(=O)Nc3ccc(-c4cccc(OC)c4)cc3)C2)o1 (stereo unspecified),i,i,i,i,i,nt,nt,nt
Cn1c(SCC(=O)Nc2nccs2)nnc1-c1ccccn1,i,i,i,i,i,nt,nt,nt
O=C(Cc1ccccc1)Nc1cccc(-c2nnc(-c3ccco3)o2)c1,i,i,i,i,i,nt,nt,nt
Cc1onc(-c2c(Cl)cccc2Cl)c1C(=O)N=C(N)N1CC(C)OC(C)C1 (stereo unspecified),i,i,i,i,i,nt,nt,nt
COc1ccc(C(=O)CCN2CCCCCC2)cc1,11*,i,i,39*,i,i,i,28%*
Cc1ccnc(NS(=O)(=O)c2ccc(NC(=O)CC(C)c3ccccc3)cc2)n1 (stereo unspecified),6.2*,i,i,i,i,5.0%*,i,i
CN(C)/C=C/C(=O)c1cc(N2CCOCC2)ccc1[N+](=O)[O-],i,i,i,i,i,nt,nt,nt
Cc1cc(C)cc(-n2c3nc4ccccc4nc3c3c(=O)n(Cc4ccco4)cnc32)c1,5.9*,i,i,i,i,12%*,i,15%*
Oc1ccc(C[C@@H]2CNCCN2CCc2cc(C(F)(F)F)cc(C(F)(F)F)c2)cc1,i,i,i,i,i,nt,nt,nt
C/C(=N\N=C(/N)SC1CC(=O)N(c2ccc(Cl)cc2)C1=O)c1cccs1 (stereo unspecified),8.7*,i,i,i,i,5.0%*,40%*,i
CCOC(=O)N1CCc2c(sc3c2c(=O)n(Cc2ccccc2)c(=O)n3Cc2ccc(C)cc2)C1,8.7*,i,i,i,i,38%*,30%*,i
COc1ccccc1NC(=O)c1cc2ccccc2nc1C,i,i,i,i,i,nt,nt,nt
Cc1ccc(S(=O)(=O)NCCc2nnc(SCc3cccnc3)n2C)cc1,i,i,i,i,i,nt,nt,nt
COc1cc2c(cc1OC)-c1cc(Nc3ccc(N(C)C)cc3)nc(=O)n1CC2,5.6*,i,i,i,i,7.0%*,36%*,i
Cc1ccc(-c2ccc(=O)n(Cc3cccc(Br)c3)n2)cc1,i,i,i,i,i,nt,nt,nt
SMILES,RGS4 inh,RGS4 pot,MrgX1 allo act,MrgX1 ag,MrgX1 antag,RGS4 inh valid,RGS4 uninduced,M3R basal Ca ctr
O=C(CCc1nnc(Cc2c[nH]c3ccccc23)o1)NC(C1CC1)C1CC1,i,i,i,i,i,nt,nt,nt
CCn1c(-c2csc(-c3ccccc3)n2)n[nH]c1=S,i,i,i,i,i,nt,nt,nt
CC(=O)N[C@@H](Cc1c[nH]c2ccccc12)C(=O)NC1CC1,i,i,i,i,i,nt,nt,nt
CCN(CC)CCn1c2c(c(SCC(=O)Nc3nccs3)nc1=O)CCCC2,i,i,i,i,i,nt,nt,nt
Cc1cccc2cc3c(N)c(C#N)sc3nc12,i,i,i,i,i,nt,nt,nt
Cc1cc2cc(C(c3nnnn3Cc3ccco3)N3CCc4ccccc4C3)c(=O)[nH]c2cc1C (stereo unspecified),i,i,i,i,i,i,i,39%*
COC(=O)c1cc(=O)n(-c2ccc(F)cc2)c(=Nc2ccc(F)cc2)s1,13*,i,i,i,i,30%*,54%*,i
CC(=O)Nc1cccc(NC(=O)CSc2ncc(C(=O)Nc3ccc(F)cc3)c(=O)n2C)c1,i,i,i,i,i,i,i,i
CCOC(=O)c1c(C)[nH]c(C)c1S(=O)(=O)N(C)CC(=O)Nc1ccccc1F,i,i,i,i,i,nt,nt,nt
CCc1cccc(C)c1NC(=S)NCCc1c(C)[nH]c2ccc(C)cc12,i,i,i,i,i,nt,nt,nt
CSc1nnc(C)c(=O)n1COC(=O)COc1ccc(Cl)cc1,i,i,i,i,i,nt,nt,nt
O=C(CC1C(=O)NCCN1C(=O)Nc1ccc(F)cc1)Nc1cc(Cl)ccc1Cl (stereo unspecified),i,i,i,i,i,nt,i,10%*
Cc1ccc(CN(Cc2ccccc2)C(=S)NCC(=O)NCc2cccnc2)o1,i,i,i,i,i,nt,nt,nt
Nn1c(Nc2ccccc2)nc2sc3c(c2c1=O)CCCC3,i,i,i,i,i,i,i,i
COc1ccc(-c2oc(NC(=O)CCl)c(C#N)c2-c2ccc(OC)cc2)cc1,11*,i,i,i,i,58%*,i,i
O=C(Nc1ccc(OC(F)(F)F)cc1)Nc1cccnc1,i,i,i,i,i,nt,nt,nt
Cc1ccc(N(CN2C(=O)C3C4CCC(C4)C3C2=O)C(=O)c2ccco2)cc1 (stereo unspecified),i,i,i,i,i,nt,nt,nt
O=C1/C(=C\c2cccc(O)c2)SC(=S)N1Cc1ccccc1,i,i,i,i,i,i,i,i
CC(C)c1[nH]nc2c1C(c1cccnc1)C(C#N)=C(N)O2 (stereo unspecified),i,i,i,i,i,nt,nt,nt
